Experimental data from the array DNA melting data of Ke et al. (doi:10.1101/2024.01.08.574731).

Key:
[1] = melting temperature; fluorescence melt of hairpins on a sequencing array, two-state fit, raised by 9.35 °C to match UV melts; details: sodium 0.088 M
How it was run: (§1)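 Two-state fits, bootstrapped, provided melting temperature and folding enthalpy from Cy3 fluorescence normalised to pre-quench Cy3 and to control constructs. Library hairpins with annealed Cy3 and quencher oligos were imaged on a sequenced MiSeq flow cell in 50 mM Na-HEPES pH 8.0, 25 mM NaCl, at 2.5 °C intervals up to 60 °C. Four replicates were combined with inverse-variance weighting. A 9.35 °C upward shift was applied to fitted temperatures to match UV melts.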

[2] = folding enthalpy; higher = less favourable; fluorescence melt of hairpins on a sequencing array, two-state fit; details: sodium 0.088 M
How it was run: as §1

Row | Sequence | Tm [1] [°C] | folding enthalpy [2] [kcal/mol]
1 | GCTTTCCGAAAGGAAGC (((.(((....)))))) | 52.3 | -21.1
2 | GCTTTCGAAAGAAAAGC ((((((....))).))) | 46.6 | -31.3
3 | GCTTTCGAAAGAACTAGC ((((((....)))..))) | 25.4 | -12.3
4 | GCTTTCGAAAGAATAGC ((((((....))).))) | 38.2 | -23.9
5 | GCTTTCGGAAACGAAAGC (((((((....))))))) | 68 | -43.1
6 | GCTTTCGGAAACGAGAGC (((.(((....))).))) | 49.1 | -47
7 | GCTTTGACGAAAGTCAGC (((..(((....)))))) | 33.2 | -12
8 | GCTTTGCCGAAAGGCAGC (((..(((....)))))) | 35.8 | -8.46
9 | GCTTTGCGAAAGCAAGC (((.(((....)))))) | 53.2 | -15.2
10 | GCTTTGCGAAAGCAATGC ((.((((....)))).)) | 60.9 | -27.5
11 | GCTTTGCGAAAGCAGAGC (((.(((....))).))) | 56.5 | -43.8
12 | GCTTTGCGAAAGCATCGC ((..(((....)))..)) | 48.7 | -13.7
13 | GCTTTGCGAAAGCATTGC ((..(((....)))..)) | 40.9 | -19.3
14 | GCTTTGGAAACAAAGC ((((((....)))))) | 57.4 | -38.1
15 | GCTTTGGCGAAAGCCAGC (((..(((....)))))) | 38.2 | -10.1
16 | GCTTTGGGAAACCAAGGC ((.((((....)))).)) | 47.8 | -29.7
17 | GCTTTTACGAAAGTAAGC (((..(((....)))))) | 33.2 | -14.7
18 | GCTTTTCGAAAGAACAGC (((.(((....))).))) | 42.8 | -31.8
19 | GGAAAACGAAAGTTCTCC (((.(((....))).))) | 35.7 | -24.8
20 | GGAAAACGAAAGTTTCC (((.(((....)))))) | 44.1 | -21.7
21 | GGAAAAGCGAAAGCTTCC (((..(((....)))))) | 40.5 | -15.1
22 | GGAAAAGGAAACTTTTCC (((((((....))))))) | 52.7 | -39.6
23 | GGAAACGAAAGTTGTTCC ((((((....)))..))) | 24.9 | -9.91

Row | Sequence | Tm [1] [°C] | folding enthalpy [2] [kcal/mol]
24 | GGAAACGAAAGTTTTCC ((((((....))).))) | 46.2 | -20.4
25 | GGAAACGGAAACATTTCC (((((.(....).))))) | 31.3 | -28.4
26 | GGAAACGGAAACGTTTTC (.(((((....))))).) | 46.8 | -28.3
27 | GGAAACTCGAAAGAGTCC (((..(((....)))))) | 33.8 | -14.3
28 | GGAAAGAAATTTCC (((((....))))) | 29.5 | -18.9
29 | GGAAAGCGAAAGCTATCC (((.(((....))).))) | 47.2 | -25.2
30 | GGAAAGGGAAACCTTTTC (.(((((....))))).) | 37.6 | -24.3
31 | GGAAATCGAAAGATATCC (((.(((....))).))) | 37.8 | -26.2
32 | GGAAATCGAAAGATCTCC (((.(((....))).))) | 34.9 | -26.1
33 | GGAAATCGAAAGATTCC (((.(((....)))))) | 40.4 | -20.9
34 | GGAAATTCGAAAGAATCC (((..(((....)))))) | 26 | -9.79
35 | GGAACAGAAATGTTCC ((((((....)))))) | 54.9 | -39
36 | GGAACAGGAAACTGCTCC (((.(((....))).))) | 40.8 | -31.1
37 | GGAACCGAAAGGTAGTCC ((((((....)))..))) | 29.8 | -12
38 | GGAACCGAAAGGTATTCC ((((((....)))..))) | 33.8 | -13.3
39 | GGAACCGAAAGGTTCTCC ((((((....)))..))) | 51.9 | -10.8
40 | GGAACCTCGAAAGAGTCC (((..(((....)))))) | 27 | -11.3
41 | GGAACGCGAAAGCGTCC (((.(((....)))))) | 53.8 | -13.4
42 | GGAACGGGAAACTGTTCC (((((.(....).))))) | 53 | -42.4
43 | GGAACTCGAAAGAGATCC (((.(((....))).))) | 49.5 | -34.4
44 | GGAACTCGAAAGAGTCC (((.(((....)))))) | 49.2 | -19.5
45 | GGAACTGCGAAAGCATCC (((..(((....)))))) | 24.6 | -6.59
46 | GGAACTGGAAACAGTTTC (.(((((....))))).) | 46.2 | -27.7

Row | Sequence | Tm [1] [°C] | folding enthalpy [2] [kcal/mol]
47 | GGAAGAACGAAAGTTTCC (((..(((....)))))) | 33 | -14.9
48 | GGAAGACGAAAGTCATCC (((.(((....))).))) | 48.7 | -26
49 | GGAAGAGAAATCTTCC ((((((....)))))) | 47.7 | -24.1
50 | GGAAGAGGAAACTCCTCC (((.(((....))).))) | 28 | -13.9
51 | GGAAGAGGAAACTCTTTC (.(((((....))))).) | 37.3 | -27
52 | GGAAGAGGAAACTTTTCC ((((.((....)).)))) | 32.8 | -15.8
53 | GGAAGCGAAAGCTGATCC ((((((....)))..))) | 36.9 | -12.4
54 | GGAAGCGGAAACACTTCC (((((.(....).))))) | 44.3 | -32.9
55 | GGAAGCGGAAACGCTCCC ((.((((....)))).)) | 52.4 | -19.8
56 | GGAAGGCGAAAGCCATCC (((.(((....))).))) | 53.3 | -21.1
57 | GGAAGTACGAAAGTATCC (((..(((....)))))) | 23.4 | -11.1
58 | GGAAGTGAAAACTTCC ((((((....)))))) | 56.4 | -37.3
59 | GGAAGTGGAAACATTTCC ((((.((....)).)))) | 40.3 | -27.9
60 | GGAATAGGAAACTGTTCC ((((.((....)).)))) | 42.9 | -33
61 | GGAATCGAAAGATATCC ((((((....))).))) | 29.1 | -13.4
62 | GGAATCGAAAGATTCTCC ((((((....)))..))) | 44.4 | -13.5
63 | GGAATCGGAAACAATTCC (((((.(....).))))) | 32.6 | -27.8
64 | GGAATCGGAAACGATTCC (((((((....))))))) | 66.1 | -43.2
65 | GGAATGAAAATTCC (((((....))))) | 44.3 | -22.3
66 | GGAATGTCGAAAGACTCC (((..(((....)))))) | 32.6 | -14.3
67 | GGAATTCGAAAGAAATCC (((.(((....))).))) | 39.5 | -30.5
68 | GGAATTCGAAAGAAGTCC (((.(((....))).))) | 49.2 | -37.5
69 | GGACAAGAAATTGTCC ((((((....)))))) | 55.3 | -37.4

Row | Sequence | Tm [1] [°C] | folding enthalpy [2] [kcal/mol]
70 | GGACAAGGAAACTTGCCC ((.((((....)))).)) | 43 | -20.3
71 | GGACACCCGAAAGGGTCC (((..(((....)))))) | 40.9 | -11.5
72 | GGACACCGAAAGGTTTCC (((.(((....))).))) | 48.2 | -32.8
73 | GGACACGAAAGTGCTCC ((((((....))).))) | 50.1 | -22.5
74 | GGACACGAAAGTGTCTCC ((((((....)))..))) | 53.8 | -9.39
75 | GGACACGAAAGTGTTTCC ((((((....)))..))) | 38 | -11.5
76 | GGACAGCGAAAGCTTTCC (((.(((....))).))) | 48.3 | -29.6
77 | GGACAGGGAAACCTATCC (((.(((....))).))) | 32.6 | -19.3
78 | GGACATCGAAAGATATCC (((.(((....))).))) | 38 | -29.8
79 | GGACATGGAAACACGTCC ((((.((....)).)))) | 42.7 | -30
80 | GGACATGGAAACATGTCC (((((((....))))))) | 64.7 | -44.6
81 | GGACATGGAAACGTGTCC (((((.(....).))))) | 52.6 | -45.1
82 | GGACCACGAAAGTGTCC (((.(((....)))))) | 56.1 | -22
83 | GGACCACGAAAGTGTTCC (((.(((....))).))) | 49.4 | -24.8
84 | GGACCAGGAAACTAGTCC ((((.((....)).)))) | 36.4 | -26.9
85 | GGACCCGAAAGGGCGTCC ((((((....)))..))) | 49.1 | -16.7
86 | GGACCCGAAAGGGCTTCC ((((((....)))..))) | 40.6 | -17
87 | GGACCCGAAAGGGGTTCC ((((((....)))..))) | 48.3 | -15
88 | GGACCCGAAAGGGTTCC ((((((....))).))) | 59.7 | -16.8
89 | GGACCCGGAAACAGGCCC ((.((.(....).)).)) | 29 | -16.9
90 | GGACCGCGAAAGCGTTCC (((.(((....))).))) | 53.1 | -20.9
91 | GGACCGGGAAACCGATCC (((.(((....))).))) | 48 | -35.7
